TWEAK-Fn14 inh: blocks TWEAK-Fn14 interaction in a reporter cell assay; TWEAK-stimulated Fn14 reporter cells, luciferase luminescence, 8 h; AID 1159606; 360,000 tested, 2% active; inhibition, % at 10 µM; in the data active = inhibition above about 50%
Xi reactivation: reactivates the inactive X chromosome in mouse fibroblasts; 360,000 tested, 0.055% active; AID 743238; activation, % at 7.58 µM; XiGFP mouse fibroblasts, % GFP-positive cells imaging, 3 d; cells co-treated with 5-aza-dC sensitizer; scaled so ellipticine positive control = 100%;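 active = mean normalized replicate activation at least 10% and every replicate at or above 10%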;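 also: 0% = median of on-plate neutral control wells and 100% = ellipticine 6 µM median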
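System: 68-5-11 XiGFP fibroblast line | Buffer or medium: DMEM containing 5-aza-dC | Compound: Single point | Times: Compounds 3 days, fix/stain 15 min at room temperature | Benchmarks: Positive control ellipticine, 6 µM final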
TROY signal inh: inhibitors of TROY-dependent NF-kB signaling | Q293 LMP1-TROYcd NF-kB luciferase reporter, 4 h | inhibition, % at 10 µM | 360,000 tested, 0.98% active;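 active = compounds whose plate-normalised and pattern-corrected inhibition of the luciferase reporter signal at the single screening dose is 50% or more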
FN deposition inh: fibronectin deposition inhibition; AH1F fibroblasts, Alexa488-fibronectin deposition fluorescence, overnight; inhibition, % at 12.6 µM; 350,000 tested, 0.086% active; AID 743247;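 active = mean inhibition across replicates of 30% or more, regardless of how many single replicates reach that level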;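 also: positive control wells lacked labelled fibronectin entirely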
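Test system: AH1F fibroblast monolayer depositing Alexa488-labelled fibronectin into matrix. Input: 10000 cells per well. Technique: fluorescence, ex 485 nm, em 525 nm. Buffer or medium: DMEM plus 2% serum, read in PBS. Timing: 1 h cell adhesion before compound, then overnight fibronectin incubation. Compound: single dose, pinned. Read-out basis: inhibition from reduced deposited-fibronectin fluorescence.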
LGR2 antag: Drosophila LGR2 receptor signaling inhibition. HEK293 LGR2, CRE-luciferase, bursicon-stimulated, 4 h. inhibition, % at 9.99 µM. 380,000 tested, 0.35% active. AID 720647;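 active = drop in luminescence signal, shown as inhibition above about 50% in the replicate tests, limit read from the data, passing the limit was not always enough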;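 also: agonist challenge used bursicon conditioned medium at about half maximal strength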
EWS-Fli block: inhibitors of EWS/Fli oncoprotein transcriptional activity. inhibition, % at 12.6 µM. AID 651661. 350,000 tested, 0.67% active. A673 NR0B1-luciferase reporter, viability-normalised;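 active = mean inhibition of at least 50% after viability correction, with every replicate also passing that limit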;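 also: firefly luciferase signal divided by Alamar Blue viability fluorescence both relative to DMSO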
An asterisk follows results filed as active. In the library only some 2.3% were active in any assay of this set; here they are far more common.

Results for Cn1c2c(c(=O)n(C)c1=O)C(C(F)(F)F)(C(F)(F)F)N=C(CCC1CCCCC1)N2 ?
TWEAK-Fn14 inh: 60*; Xi reactivation: 0; TROY signal inh: 53*; FN deposition inh: -1; LGR2 antag: 75*; EWS-Fli block: 5

What do the screens show for `Fc1ccc(-n2nnnc2-c2cnc(-c3cccs3)nc2C(F)(F)F)cc1`?
TWEAK-Fn14 inh: 102*; TROY signal inh: 59*

Results for CCC(=O)Nc1ccc2c(c1)C(=O)N(C)C[C@H](OC)[C@H](C)CN(C(=O)c1ccc(F)cc1)[C@@H](C)CO2 ?
Xi reactivation: 0; FN deposition inh: -5; LGR2 antag: -8; EWS-Fli block: -1

How did COc1ccc(/C=N/NC(=O)c2nnn(-c3nonc3N)c2-c2cccs2)cc1OC do in these assays?
TWEAK-Fn14 inh: 9; Xi reactivation: 0; TROY signal inh: -2; FN deposition inh: 25; LGR2 antag: -3

What do the screens show for `COc1ccc(-c2nc(-c3ccncc3)no2)cc1`?
TWEAK-Fn14 inh: 36; Xi reactivation: 0; TROY signal inh: 4; FN deposition inh: -3; LGR2 antag: -44; EWS-Fli block: 15

What do the screens show for `CCO[C@H]1OC(C(=O)N2CCCC2)=C[C@@H](c2ccc(Br)cc2)[C@@H]1CCCO`?
EWS-Fli block: -7

How did CN1OC[C@@H]2CN(Cc3ccccc3)[C@H](c3cccc(N4CCOCC4)c3)C[C@@H]21 do in these assays?
TWEAK-Fn14 inh: 5; Xi reactivation: inconclusive; TROY signal inh: -12; FN deposition inh: -10; LGR2 antag: 11; EWS-Fli block: 9

Results for CCS(=O)(=O)Nc1ccc(-c2nc3cccnc3s2)cc1 ?
TWEAK-Fn14 inh: 69*; Xi reactivation: 0; TROY signal inh: 44; FN deposition inh: -7; LGR2 antag: 27; EWS-Fli block: 27

How did Clc1ccc(OCc2nn3c(-c4ccco4)nnc3s2)c(Cl)c1 do in these assays?
TWEAK-Fn14 inh: 47; TROY signal inh: 69*

How did COc1ccc(CN2C(=O)C(C)=C(C)C2OC)cc1 (stereo unspecified) do in these assays?
TWEAK-Fn14 inh: 90*; Xi reactivation: 0; TROY signal inh: -2; FN deposition inh: -6; LGR2 antag: -3; EWS-Fli block: -4

What do the screens show for `COc1cc(Br)c(/C=C/c2ccc3cccc(O)c3n2)cc1OC`?
TWEAK-Fn14 inh: -22; Xi reactivation: 1; TROY signal inh: 8; FN deposition inh: 10; LGR2 antag: -19; EWS-Fli block: -5

How did Cc1noc(C)c1S(=O)(=O)Nc1ccc2c(c1)C(=O)N([C@@H](C)CO)C[C@@H](C)[C@@H](CN(C)C)OCCCC[C@H](C)O2 do in these assays?
Xi reactivation: 0; FN deposition inh: -6; LGR2 antag: -25; EWS-Fli block: -17

What do the screens show for `O=C(Nc1ccc(OC(F)(F)F)cc1)Nc1cccc([N+](=O)[O-])c1`?
TWEAK-Fn14 inh: 56*; Xi reactivation: 0; TROY signal inh: 24; LGR2 antag: -16

Results for CCOC(=O)c1ccc(NC(=O)Cn2nc(C)c3ccccc3c2=O)cc1 ?
TWEAK-Fn14 inh: -9; Xi reactivation: 0; TROY signal inh: -4; FN deposition inh: -6; LGR2 antag: -2; EWS-Fli block: -2

How did Cc1nc2c(=O)n(C)c(=O)n(C)c2nc1Cl do in these assays?
TWEAK-Fn14 inh: 50*; Xi reactivation: 1; TROY signal inh: 32; FN deposition inh: -8; LGR2 antag: -23; EWS-Fli block: 59*

What do the screens show for `COc1ccc(S(=O)(=O)N[C@@H]2CC[C@@H](CC(=O)N3CCN(c4ccccc4)CC3)O[C@@H]2CO)cc1`?
Xi reactivation: 0; FN deposition inh: -11; LGR2 antag: 0; EWS-Fli block: 9

Results for CC(C)(C)c1ccc(/C=C/C(=O)NC2=NCCS2)cc1 ?
TWEAK-Fn14 inh: 50*; TROY signal inh: 53*

Results for Cc1ccccc1C(=O)N1CCC2CC1c1cc(-c3ccc(F)cc3)ccc12 (stereo unspecified) ?
TWEAK-Fn14 inh: 42; Xi reactivation: 0; TROY signal inh: 37; FN deposition inh: 4; LGR2 antag: -8; EWS-Fli block: 6

How did CCOc1ccc(-n2nnnc2-c2nc3ccccc3s2)cc1 do in these assays?
TWEAK-Fn14 inh: 74*; Xi reactivation: 0; TROY signal inh: 62*; FN deposition inh: 1; LGR2 antag: 27

What do the screens show for `CC1CCc2c(sc3nc(SCC(=O)O)n(-c4ccccc4)c(=O)c23)C1` (stereo unspecified)?
TWEAK-Fn14 inh: 89*; Xi reactivation: 0; TROY signal inh: -27; FN deposition inh: -7; LGR2 antag: 16; EWS-Fli block: -4

What do the screens show for `Cc1ccc(S(=O)(=O)N2CCN(c3ccnc4cc(Cl)ccc34)CC2)cc1`?
TWEAK-Fn14 inh: 51*; Xi reactivation: 0; TROY signal inh: 31; FN deposition inh: -7; LGR2 antag: 8; EWS-Fli block: 5

How did C[C@@H]1CN([C@@H](C)CO)C(=O)c2c(c3ccccc3n2C)-c2ccccc2CO[C@H]1CN(C)C(=O)CCC(F)(F)F do in these assays?
Xi reactivation: 0; FN deposition inh: 6; LGR2 antag: -5; EWS-Fli block: 17

How did COc1cccc(C(c2c(NC(=O)c3ccco3)sc(C)c2C)N2CCOCC2)c1 (stereo unspecified) do in these assays?
TWEAK-Fn14 inh: 82*; Xi reactivation: 0; TROY signal inh: 36; FN deposition inh: -1; LGR2 antag: 24; EWS-Fli block: -5

Results for CC[C@H](C)Cc1cn([C@@H](CCCCNC(=O)OC(C)(C)C)C(=O)NCCCCCCCCCCC(=O)N2CCN(C(=O)OC(C)(C)C)CC2)nn1 ?
TWEAK-Fn14 inh: 59*; Xi reactivation: 0; TROY signal inh: 39; FN deposition inh: 5; EWS-Fli block: 23

How did NS(=O)(=O)c1cccc(NC(=O)CSc2nn(-c3ccccc3)c(=S)s2)c1 do in these assays?
TWEAK-Fn14 inh: 34; Xi reactivation: 0; TROY signal inh: 9; FN deposition inh: 1; LGR2 antag: 10

What do the screens show for `CC(=O)c1c(C)[nH]c(C(=O)Nc2ccc(C)cn2)c1C`?
TWEAK-Fn14 inh: 95*; TROY signal inh: 67*; FN deposition inh: -2

How did C=CCOc1ccc(C[C@H](N)C(=O)NC[C@H]2O[C@@H](n3cc(C)c(=O)[nH]c3=O)C[C@@H]2O)cc1 do in these assays?
TWEAK-Fn14 inh: 5; Xi reactivation: 1; TROY signal inh: 1; FN deposition inh: -18; LGR2 antag: -9; EWS-Fli block: 1

What do the screens show for `COc1cccc(/C=N/Nc2ncnc(N)c2[N+](=O)[O-])c1OC`?
TWEAK-Fn14 inh: 84*; TROY signal inh: 43

Results for C[C@@H]1CC=CCCNC(=O)[C@H](C)N(C)C(=O)c2ccccc2O1 (mixture of isomers) ?
Xi reactivation: 0; FN deposition inh: -2

Screens (PubChem)
